High-throughput results as filed in PubChem.
MLL AF4-AF9 inh: blocks AF4 peptide binding to human AF9; inhibition, % at 10 µM; AID 651704; actives 0.47% (n = 350,000); AlphaScreen, biotin-AF4 peptide binding to FLAG-AF9;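 active = every replicate reaching a set inhibition limit, whatever the replicate mean, cut at about 25% in these data; inconclusive = mean inhibition reaches that limit but some replicates miss it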;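 note: 0% = plate neutral control median and 100% = total signal loss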
Target sequence (P42568 whole entry, looked up): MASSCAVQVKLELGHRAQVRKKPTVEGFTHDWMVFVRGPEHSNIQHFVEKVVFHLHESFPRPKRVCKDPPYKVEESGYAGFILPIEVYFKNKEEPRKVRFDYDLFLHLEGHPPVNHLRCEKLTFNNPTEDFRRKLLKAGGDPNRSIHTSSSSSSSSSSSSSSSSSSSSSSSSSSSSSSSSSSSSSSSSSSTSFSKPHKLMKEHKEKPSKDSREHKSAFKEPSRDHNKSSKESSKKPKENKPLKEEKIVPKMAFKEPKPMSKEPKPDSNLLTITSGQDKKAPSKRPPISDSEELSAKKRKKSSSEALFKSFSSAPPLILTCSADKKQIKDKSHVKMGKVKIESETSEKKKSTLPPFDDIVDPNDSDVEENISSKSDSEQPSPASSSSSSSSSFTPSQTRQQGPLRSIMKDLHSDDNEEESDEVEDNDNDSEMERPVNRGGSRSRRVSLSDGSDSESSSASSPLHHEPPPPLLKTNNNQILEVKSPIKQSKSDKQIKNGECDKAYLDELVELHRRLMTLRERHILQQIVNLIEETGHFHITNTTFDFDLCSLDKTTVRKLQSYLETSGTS
RAD54 branch: blocks human RAD54 Holliday junction branch migration; Q92698; FAM/BHQ fluorescence; inhibition, % at 10.4 µM; actives 0.14% (n = 360,000); AID 602329;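 active = mean normalized replicate activity at least 40 and at least half of replicates scoring 40 or more; inconclusive = only one of the two criteria met; inactive = mean below 40 and under half of replicates reaching 40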;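 note: 0% = median of neutral control wells and 100% = median of positive control wells; inhibitors cause a drop in the FAM fluorescence signal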
FN deposit inh: fibronectin deposition inhibition. AID 743247. inhibition, % at 12.6 µM. actives 0.086% (n = 350,000). AH1F fibroblasts, Alexa488-fibronectin deposition fluorescence, overnight;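 active = mean inhibition across replicates of 30% or more, regardless of how many single replicates reach that level; inconclusive = mean under 30% yet at least half of replicates reach 30%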;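 note: positive control wells lacked labelled fibronectin entirely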
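Assay system: AH1F fibroblasts assembling fluorescent fibronectin matrix; Amount: 10000 AH1F cells per well; Buffer or medium: DMEM, 2% serum; Probe or stimulus: Alexa488-fibronectin, 24 nM final in well; Doses: single compound dose, delivered by pin transfer; Incubation: 1 h adhesion, overnight exposure; Measured by: fluorescence 485/525 nm; Read-out: fibronectin deposition inhibition.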
NSD2 HMT inh: blocks human histone methyltransferase NSD2 | O96028 | actives 0.54% (n = 310,000) | inhibition, % at 12.5 µM | AID 743445 | NSD2 peptide methylation, AlphaScreen, 120 min; in the data active = inhibition above about 50%
RAD52 anneal inh: blocks human RAD52 DNA annealing. P43351. recombinant RAD52 DNA annealing, FRET fluorescence. inhibition, % at 18.7 µM. actives 0.46% (n = 360,000). AID 651710;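 active = every replicate showing at least 50% inhibition; inconclusive = mean inhibition at least 50% but not in every replicate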
Glyco luc inh: N-linked glycosylation inhibition; D54 ERlucT glycosylation luciferase reporter, 24 h; percent of 100 nM tunicamycin response; reporter increase, % at 12.5 µM; actives 0.23% (n = 360,000);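 active = mean luciferase reporter signal, scaled so untreated is 0 and the glycosylation-blocking control 100, at or above a set limit in every replicate; inconclusive = mean reaches the limit but not every replicate does; inactive = mean below the limit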;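 note: luciferase carries N-glycosylation sites so blocking glycosylation raises the light; 0% = median of neutral control wells and 100% = median of 100 nM tunicamycin wells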
* hit, by the source's call; ! = not active in a repeat. This is a sample that favours compounds with a hit; in the whole collection about 1.2% have one here.

Screening O=C(/C=C/c1cccs1)Nc1scc(-c2ccccc2)c1C(=O)O returned MLL AF4-AF9 inh 27*, FN deposit inh 1, RAD52 anneal inh -22 and Glyco luc inh -12.
For CO[C@@H](CN(C)S(=O)(=O)c1cn(C)cn1)[C@H](C)CN(C(=O)Nc1ccc(F)cc1)[C@@H](C)CO the results were MLL AF4-AF9 inh 1, RAD54 branch 1, FN deposit inh -2 and RAD52 anneal inh -7.
CCOc1cccc(=O)c2c(C)n(Cc3ccccc3)c(C)c12 was read as MLL AF4-AF9 inh 0, FN deposit inh -15, NSD2 HMT inh 2, RAD52 anneal inh -23 and Glyco luc inh 1.
`O=C(c1cccc(S(=O)(=O)NCc2ccccc2)c1)N1CCN(c2ccc(F)cc2)CC1` gave MLL AF4-AF9 inh 26*, RAD54 branch 12, FN deposit inh -3, NSD2 HMT inh 0, RAD52 anneal inh -19 and Glyco luc inh -3.
For C[C@@H]1CN([C@@H](C)CO)C(=O)c2cc(NC(=O)Nc3ccc(C(F)(F)F)cc3)ccc2O[C@@H](C)CCCCO[C@@H]1CN(C)Cc1ccccc1 the results were MLL AF4-AF9 inh -1, RAD54 branch 7, FN deposit inh -4 and RAD52 anneal inh -14.
CC(=O)c1ccc(N2C(=O)C3C(C2=O)C(C(=O)c2ccc(Cl)cc2)N2CCCC32)cc1 (centres undefined) was read as NSD2 HMT inh -1.
Screening Cc1cc(C)c(S(=O)(=O)Nc2ccccn2)c(C)c1 returned MLL AF4-AF9 inh 4, RAD54 branch -3, FN deposit inh 2, NSD2 HMT inh -2, RAD52 anneal inh -12 and Glyco luc inh 0.
For CCN(CC)c1ccc(NC(=S)Nc2ccc(F)cc2)cc1 the results were MLL AF4-AF9 inh 27*, RAD54 branch 4, FN deposit inh -9, NSD2 HMT inh 12, RAD52 anneal inh -10 and Glyco luc inh -2.
For Cc1cccc(CCNC(=O)Cc2ccc(NC3=NC4CS(=O)(=O)CC4S3)cc2)c1 (centres undefined) the results were MLL AF4-AF9 inh 47*, RAD54 branch 7, FN deposit inh 2, RAD52 anneal inh -1 and Glyco luc inh 1.
Screening Cc1ccc(-c2nc3ncccc3o2)cc1NC(=O)c1ccco1 returned RAD54 branch -7, FN deposit inh 32*, NSD2 HMT inh -3 and Glyco luc inh 2.
`CC(C)Cc1n[nH]c(=O)c2c1nnn2Cc1ccccc1F` gave MLL AF4-AF9 inh -3, RAD54 branch -5, FN deposit inh 6, NSD2 HMT inh 1, RAD52 anneal inh -7 and Glyco luc inh -2.
Screening COCC(=O)N(C)C[C@H]1Oc2ncc(-c3ccccc3C)cc2C(=O)N([C@H](C)CO)C[C@@H]1C returned MLL AF4-AF9 inh -1, RAD54 branch -1, FN deposit inh 0 and RAD52 anneal inh 2.
`COc1ccc(-c2ccc3c(c2)[C@@H]2[C@@H](CCN2C(=O)Nc2ccc(F)cc2)[C@H](CO)N3C)cc1` gave MLL AF4-AF9 inh 30*, FN deposit inh -2 and RAD52 anneal inh 37.
Cc1cc(C)c2sc(NC(=O)c3ccc([N+](=O)[O-])o3)nc2c1 was read as MLL AF4-AF9 inh -1, RAD54 branch -4, FN deposit inh -4, RAD52 anneal inh -12 and Glyco luc inh 44*.
Screening C[C@H]1CCCCO[C@H](CN(C)Cc2ccc3c(c2)OCO3)[C@@H](C)CN([C@@H](C)CO)C(=O)c2cc(NS(=O)(=O)c3ccc(Cl)cc3)ccc2O1 returned MLL AF4-AF9 inh 8, RAD54 branch -6, FN deposit inh -7 and RAD52 anneal inh 55*.
For Cc1ccc(SC2=C(N(C)C)C(=O)c3ccccc3C2=O)cc1 the results were MLL AF4-AF9 inh 12, FN deposit inh -11, NSD2 HMT inh 93*, RAD52 anneal inh -12 and Glyco luc inh 7.
O=C(C1CC1)N1CCCCN2[C@H](C1)[C@@H](c1ccc(C#CC3CC3)cc1)[C@@H]2CO was read as MLL AF4-AF9 inh -3, RAD54 branch -6 and RAD52 anneal inh -18.
`COc1ccc(-c2ccc3c(c2)[C@@H]2[C@@H](CCN2S(=O)(=O)c2ccc(F)cc2)[C@@H](CO)N3C)cc1` gave MLL AF4-AF9 inh 7, FN deposit inh -7 and RAD52 anneal inh 90*.
`Cc1[nH]n(-c2ccccc2)c(=O)c1C(c1cccc([N+](=O)[O-])c1)c1c(C)[nH]n(-c2ccccc2)c1=O` gave MLL AF4-AF9 inh 13, FN deposit inh 0, NSD2 HMT inh 24, RAD52 anneal inh -19 and Glyco luc inh 2.
CCOc1ccccc1NC(=O)CN(c1ccc(OC)cc1)S(=O)(=O)c1c(C)noc1C was read as RAD54 branch -12, FN deposit inh -5, NSD2 HMT inh -1 and Glyco luc inh 34*.
Screening O=C(Nc1ccc(N2CCOCC2)cc1N1CCOCC1)c1ccc([N+](=O)[O-])cc1 returned RAD54 branch -1, NSD2 HMT inh 0 and Glyco luc inh 2.
`NNC(=O)c1ccc2nc(-c3ccc(Br)cc3)cn2c1` gave MLL AF4-AF9 inh 2, NSD2 HMT inh -1, RAD52 anneal inh -8 and Glyco luc inh 116*.
`O=C(C[C@H]1CC[C@@H]2[C@H](COC[C@@H](O)CN2Cc2ccc(F)cc2)O1)NCc1ccncn1` gave MLL AF4-AF9 inh -3, RAD54 branch 0, FN deposit inh -8 and RAD52 anneal inh -8.
`CS(=O)(=O)N1C[C@H](O)COC[C@@H]2O[C@@H](CC(=O)NCc3ccc(-c4ccccc4)cc3)CC[C@H]21` gave MLL AF4-AF9 inh 16, RAD54 branch 7, FN deposit inh -1 and RAD52 anneal inh 78*.
CC1(C)N([O-])c2cc([N+](=O)[O-])ccc2[N+]1=O was read as MLL AF4-AF9 inh -4, FN deposit inh -5, NSD2 HMT inh 85* and RAD52 anneal inh 11.
`CCc1ccc(NS(=O)(=O)c2ccc3c(c2)oc(=O)n3C)cc1` gave MLL AF4-AF9 inh 35*, RAD54 branch -12, FN deposit inh 0, NSD2 HMT inh 3, RAD52 anneal inh -7 and Glyco luc inh -4.
COc1ccccc1NC(=O)N1CC[C@@H]2[C@H]1c1cc(-c3ccc(F)cc3)ccc1N(C)[C@H]2CO was read as MLL AF4-AF9 inh 6, RAD54 branch 8, FN deposit inh 0 and RAD52 anneal inh 30.
CN(C)CCCn1c(=O)n(C2CCCCC2)c(=O)c2c3c(sc21)CCCCC3 was read as MLL AF4-AF9 inh 28*, RAD54 branch 15, FN deposit inh -7, RAD52 anneal inh 19 and Glyco luc inh 2.
